The list is not random: actives were taken first. Their share in the collection is about 1.7%.
CAL PDZ FP-1 – CAL PDZ peptide-binding inhibitors, primary screen, biochemical, fluorescence polarization, Cer-tagged CAL PDZ, HTS; Golgi-associated PDZ and coiled-coil motif-containing protein (Homo sapiens), Q9HD26; purified CAL PDZ, TMR-peptide fluorescence polarization, 1 h; inhibition, % at 20 µM; actives 0.02% (n = 330,000); AID 504414, 2011;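 active = highest replicate inhibition of at least 40%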
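Material – purified CerCALP PDZ construct · Detection – FP readout, S and P plane fluorescence · Measure – percent inhibition from loss of millipolarization · Controls – unlabelled peptide for full inhibition, DMSO wells as neutral · Probe or stimulus – TMR-labelled reporter peptide T*-PRC34 bound in PDZ groove · Times – 1 h at RT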
F508del corr – F508del CFTR correction, initial screen, CFBE line, single point | activity (quench increase), % at 7.58 µM | actives 0.36% (n = 350,000) | CFBE cells, YFP halide quenching; stimulated with forskolin plus potentiator P3; % fluorescence drop versus neutral controls;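 active = mean added fluorescence quench of at least 8% versus neutral control, with both replicates also reaching 8%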;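 note: cells transiently co-express mutant CFTR-F508del with the halide-sensitive YFP; corrector assay measuring rescue of mutant channel to the surface after 24 h compound exposure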
PGC1a acetyl inh – inhibitors of PGC1a acetylation signal, primary screen, cell-based, U2OS, AlphaScreen, inhibitor mode; AlphaScreen anti-acetyl-lysine; with virally co-expressed GCN5 acetyltransferase; inhibition, % at 15.6 µM; actives 0.17% (n = 350,000); AID 651687, 2012;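 active = every replicate shows inhibition of at least 40%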
CAL PDZ FP-2 – untagged CAL PDZ binding inhibitors, primary screen, biochemical, fluorescence polarization, HTS. purified CAL PDZ, TMR-peptide fluorescence polarization, 1 h. AID 602252, 2012. actives 0.92% (n = 300,000). inhibition, % at 24.9 µM;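 active = mean inhibition of at least 30% with at least half of replicates also reaching 30%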
miR122 inh – miR-122 Renilla sensor signal increase in Huh7, primary screen, miR-122 inhibitor project, cell-based, single point, plate reader; AID 602342, 2012; activation (reporter increase), % at 12.5 µM; Huh7 miR-122 Renilla luciferase sensor, 48 h; neutral wells = 0, positive control = 100; actives 0.3% (n = 340,000);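 active = mean replicate activation score at least 90 and every replicate individually at or above 90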;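 note: higher luciferase means less miR-122 activity so hits act as miR-122 inhibitors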
ARNT TACC3 PPI – disruptors of ARNT/TACC3 protein interaction, primary screen, biochemical, AlphaScreen, single concentration. AlphaScreen His-ARNT PAS-B/GST-TACC3 binding, luminescence; TACC3 fragment carries E629A point mutation. inhibition, % at 9.99 µM. Transforming acidic coiled-coil-containing protein 3 (Homo sapiens), Q9Y6A5. actives 0.66% (n = 390,000);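 active = mean inhibition of replicates at least 50% and at least half of replicates each reaching 50%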
Numbers stand for hits; . = inactive; / = no result shown; ! = a repeat was not active; [ ] = dose if it differs, or a comment.

SMILES | CAL PDZ FP-1 | F508del corr | PGC1a acetyl inh | CAL PDZ FP-2 | miR122 inh | ARNT TACC3 PPI
Cc1ccc(S(=O)(=O)NCc2ccccn2)c(C)c1 | . | . | . | . | . | .
CN(C)C1(CNC(=O)C2CCC(=O)N(CCc3ccc(Cl)cc3)C2)CCCCC1 (stereo unspecified) | 88 | . | / | . | . | .
Oc1ccc(Nc2nnc(-c3ccc(O)cc3)c3ccccc23)cc1 | . | . | . | . | / | .
CCCNC(=O)[C@@H]1[C@@H](CO)[C@@H]2Cn3c(ccc(-c4ccccc4OC)c3=O)[C@@H]2N1S(C)(=O)=O | / | . | / | / | / | /
Nc1nonc1C(=O)NCCNCc1cc(Br)ccc1OCc1ccccc1F | . | / | / | . | . | .
CCOC(=O)CN1C(=O)c2ccccc2C1=O | . | / | . | 51 | . | .
COc1ccc(C(=O)/C=C/c2ccc(N(C)C)cc2)c(OC)c1 | . | 18 | . | / | 212 | .
CCOc1ccccc1C(=O)N/N=C/c1cccc2cccnc12 | . | / | . | . | . | 72
CCCC(=O)Nc1ccc2c(c1)OC[C@@H](C)N(Cc1ccc(-c3ccccn3)cc1)C[C@H](C)[C@H](OC)CN(C)C2=O | / | . | / | / | . | .
COc1ccc(/C=N/NC(=O)c2cccnc2)cc1CSc1ccccn1 | . | 11.0 | . | / | / | .
O=C(O)c1ccc(CNC(=O)c2ccccc2NC(=O)c2ccc([N+](=O)[O-])cc2)cc1 | / | . | . | 50 | / | .
C[C@@H]1CN([C@H](C)CO)S(=O)(=O)c2ccc(-c3cccc(C#N)c3)cc2O[C@@H]1CN(C)C(=O)c1ccc(F)cc1 | / | . | . | / | . | .
O=C(O)c1ccccc1Sc1ncnc2sc3c(c12)CCC3 | / | . | . | 65 | / | .
COc1ccc(-c2c(C)[nH]n3c(=O)c(Cc4ccccc4)c(C)nc23)cc1OC | . | . | . | . | . | 87
C/C=C/c1ccc([C@H]2[C@H](CO)N(S(=O)(=O)CC)C23CN(C(=O)CC)C3)cc1 | / | . | . | / | / | /
COc1ccc(S(=O)(=O)Nc2ccc3c(c2)C(=O)N([C@@H](C)CO)C[C@@H](C)[C@H](CN(C)S(C)(=O)=O)OCCCC[C@@H](C)O3)cc1 | / | . | . | / | . | .
C=CCn1c(-c2cccc3ccccc23)n[nH]c1=S | . | / | . | 49.7 | . | .
CC(C)NC(=O)N(C)C[C@H]1OCCCC[C@H](C)Oc2ccc(NS(=O)(=O)c3cn(C)cn3)cc2C(=O)N([C@@H](C)CO)C[C@H]1C | / | . | . | / | . | .
CN1C(=O)c2cc(NC(=O)Cc3ccccc3)ccc2OC[C@@H]2O[C@@H](CC(=O)NCC3CC3)CC[C@@H]21 | / | . | . | / | 183[16.7 µM] | .
CN(C)S(=O)(=O)c1cccc(COC(=O)c2ccc(Cl)cc2O)c1 | . | . | / | . | / | .
CC(C)Nc1cc(C(C)(C)C)nc2c(-c3ccccc3)cnn12 | . | . | / | 133 | / | .
Cc1cc(C(C)(C)C)cc(S(=O)(=O)Nc2cccc(C(=O)O)c2)c1C | . | . | . | / | . | .
Cc1ccc(C(=O)N/C(=C/c2ccc(-c3cc(C(F)(F)F)ccc3Cl)o2)C(=O)NCc2cccnc2)cc1 | . | / | . | . | . | .
CCCNC(=O)C[C@H]1CC[C@@H]2[C@@H](COc3ccc(NC(=O)c4cccs4)cc3C(=O)N2C)O1 | / | . | . | / | . | .
Cn1c(CCNC(=O)c2ccco2)nc2cc(NC(=O)c3ccco3)ccc21 | . | / | . | . | . | .
SMILES | CAL PDZ FP-1 | F508del corr | PGC1a acetyl inh | CAL PDZ FP-2 | miR122 inh | ARNT TACC3 PPI
O=C(COc1ccccc1C(=O)Nc1ccccc1)NCCc1ccccc1 | . | . | . | / | / | .
Cc1ccc2nc(C)c(C)nc2c1N | . | / | . | . | 113 | .
CCOc1ccc(/C=C2/SC(=S)N(C(C(=O)O)c3ccccc3)C2=O)cc1OCC (stereo unspecified) | . | / | . | . | . | .
Cc1cc(C)c(S(=O)(=O)N2CCN=C2c2ccccc2)cc1C | . | / | . | . | 100.0 | .
CCCC(=O)Nc1ccc2c(c1)C(=O)N(C)[C@H]1CC[C@@H](CC(=O)NCC(F)(F)F)O[C@H]1CO2 | / | . | . | / | 143[16.7 µM] | .
COc1cccc(S(=O)(=O)N(C)C[C@@H]2Oc3cc(C4=CCCC4)ccc3S(=O)(=O)N([C@H](C)CO)C[C@H]2C)c1 | / | 10.7 | . | / | . | .
C[C@@H]1CN([C@H](C)CO)C(=O)c2cc(NC(=O)CCCCCC(=O)Nc3ccccc3N)ccc2O[C@@H]1CN(C)Cc1ccc(C(F)(F)F)cc1 | / | . | . | / | / | /
COc1ccccc1CN1CCCC(C(=O)N(C)Cc2ccccc2)C1 (stereo unspecified) | . | / | 45.0 | . | . | .
CN(C)c1ccc(N/C=C/C(=O)C(C)(C)C)cc1 | . | / | . | . | . | 26.8
CCOC(=O)C1(CCOc2ccccc2)CCN(Cc2ccc(C)o2)CC1 | . | . | . | 53 | / | .
O=C(Nc1ccccc1)N1CCCCN2[C@@H](CO)[C@@H](c3ccc(C#CC4CC4)cc3)[C@@H]2C1 | / | . | . | / | . | .
CCN(CC)c1ccc(N2C(=O)c3ccccc3C2=O)cc1 | / | / | . | 101.7 | . | .
CO[C@@H](CN(C)Cc1cc(F)ccc1F)[C@@H](C)CN(C(=O)Nc1ccc(F)cc1)[C@H](C)CO | / | . | . | / | / | .
COc1ccc(-c2nn(-c3ccccc3)cc2/C=C/C(=O)N2CCOCC2)cc1OC | . | . | . | 53 | . | .
CCN(C(=O)C(C)OC(=O)C1C(C(=O)OC)=C(C)NC(C)=C1C(=O)OC)c1ccccc1 (stereo unspecified) | . | . | . | . | . | .
Nc1nonc1-n1nnc(C(=O)N/N=C/c2ccccn2)c1CNc1ccccc1 | . | . | . | 131 | . | 47
C/C(CC(=O)Nc1ccccn1)=N\NC(=O)c1ccccc1O | . | . | / | . | 262 | /
CC(=O)OC[C@]1(OC(C)=O)C[C@@]23CC[C@H]4[C@@](C)(CCC[C@@]4(C)C(=O)O)[C@@H]2CC[C@@H]1C3 | . | . | / | . | . | .
